We go through three molecules from ChEMBL document CHEMBL5712081, “Signaling function of PRC2 is essential for TCR-driven T cell responses” (J Exp Med, 2018).

pIC50: −log10 of the molar value. Calls of active or inactive are those of the source. The calls are words filed in the database; no cut-off is given here.

Test [1] relates to CD4+ T cell. In words: Down-regulation of Erk phosphorylation in TCR-triggered human CD4+ T cell by Western blotting analysis. The test is classed as functional, cell-based. Put shortly: (§1)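 Purified CD4+ T cells in DMSO or inhibitor were coated with 10 μg/ml anti-CD3 and 2.5 μg/ml anti-CD28 on ice for 20 min. They were cross-linked with 20 μg/ml anti-hamster IgG for 2 or 10 min at 37°C, then lysed in 0.5% NP-40 buffer. pErk1/2 (T202/Y204) was read by Western blot and normalized to total Erk. Three independent experiments.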

For test [2], the system named is Mus musculus. The experiment in a line: Antiinflammatory activity in Foxp3-DTR expressing C57BL/6 autoimmune mouse model assessed as decrease in granulocytes at 150 mg/kg after 8 days of Dtx treatment for 5 days. Format: functional, organism-based. The note with it: time 5.0 day. A digest of the protocol: (§2)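 Foxp3-DTR mice were depleted of Treg cells by DTx injection. They received 150 mg/kg inhibitor either together with DTx or starting on day 8 after DTx began. Total cells and T cells, B cells, granulocytes and macrophages in secondary lymphoid organs were counted.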

Test [3] deals with Mus musculus. The experiment in a line: Antiinflammatory activity in Foxp3-DTR expressing C57BL/6 autoimmune mouse model assessed as decrease in B-cells at 150 mg/kg after 8 days of Dtx treatment for 5 days. The test is classed as functional, organism-based. The note with it: time 5.0 day. A digest of the protocol:
as §2

The test system of test [4] is CD4+ T cell. The experiment in a line: Down-regulation of Erk phosphorylation in human CD4+ T cell upto 50 uM by Western blotting analysis. The test is classed as functional, cell-based. A digest of the protocol:
as §1
In general terms: Immunoblotting shows a protein as a band on a membrane.

The test system of test [5] is CD4+ T cell. In words: Anti-proliferative activity against TCR induced mouse CD4+ T cell.
In test [6] the test system is Mus musculus. The experiment in a line: Antiinflammatory activity in Foxp3-DTR expressing C57BL/6 autoimmune mouse model assessed as decrease in macrophages at 150 mg/kg after 8 days of Dtx treatment for 5 days. The test is classed as functional, organism-based. The settings on record: time 5.0 day. Put shortly:
as §2

Test [7] addresses T1, Histone-lysine N-methyltransferase EZH1 (Homo sapiens, UniProt Q92800).
T1 sequence (Q92800 whole entry): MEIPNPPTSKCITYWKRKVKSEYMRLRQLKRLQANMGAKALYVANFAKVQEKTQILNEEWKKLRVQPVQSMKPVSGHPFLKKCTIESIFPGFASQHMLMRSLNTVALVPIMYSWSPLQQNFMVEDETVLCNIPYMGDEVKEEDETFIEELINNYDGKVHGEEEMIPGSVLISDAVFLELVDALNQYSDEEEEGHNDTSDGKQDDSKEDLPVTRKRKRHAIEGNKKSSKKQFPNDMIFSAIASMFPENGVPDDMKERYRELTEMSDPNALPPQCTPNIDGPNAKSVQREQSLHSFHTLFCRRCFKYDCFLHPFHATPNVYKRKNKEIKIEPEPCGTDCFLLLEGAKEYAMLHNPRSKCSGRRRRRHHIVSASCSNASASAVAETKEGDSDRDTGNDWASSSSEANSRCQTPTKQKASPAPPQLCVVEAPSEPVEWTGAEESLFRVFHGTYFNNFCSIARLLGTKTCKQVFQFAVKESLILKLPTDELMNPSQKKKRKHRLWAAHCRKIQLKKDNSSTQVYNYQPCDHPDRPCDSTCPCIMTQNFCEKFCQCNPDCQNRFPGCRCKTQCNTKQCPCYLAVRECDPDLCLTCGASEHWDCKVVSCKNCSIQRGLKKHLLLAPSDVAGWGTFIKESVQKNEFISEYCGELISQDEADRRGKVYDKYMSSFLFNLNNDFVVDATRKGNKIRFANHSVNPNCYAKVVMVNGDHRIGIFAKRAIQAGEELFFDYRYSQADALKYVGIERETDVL
In words: Inhibition of human EZH1.

Test [8] has as its system Mus musculus. In words: Antiinflammatory activity in Foxp3-DTR expressing C57BL/6 autoimmune mouse model assessed as decrease in T-cells at 150 mg/kg after 8 days of Dtx treatment for 5 days. Format: functional, organism-based. The note with it: time 5.0 day. A digest of the protocol: as §2
Test [9] relates to CD4+ T cell. In words: Down-regulation of Erk phosphorylation in human CD4+ T cell upto 50 uM in the presence of PMA by Western blotting analysis. The test is classed as functional, cell-based. A digest of the protocol:
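Purified CD4+ T cells in DMSO or inhibitor were given prewarmed medium with 5 ng/ml PMA for 10 min at 37°C and lysed in 0.5% NP-40 buffer. pErk1/2 (T202/Y204) was detected by Western blot and normalized to total Erk1/2. Three independent experiments.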

The subject of test [10] is Mus musculus. In words: Protection against Foxp3-DTR expressing C57BL/6 autoimmune mouse model assessed as reversal of splenomegaly at 150 mg/kg after 8 days of Dtx treatment for 5 days. The test is classed as functional, organism-based. The settings on record: time 5.0 day. Put shortly:
(§3)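 Foxp3-DTR mice were given DTx to deplete Treg cells, with 150 mg/kg inhibitor either at the same time or from day 8 onward. Splenic Foxp3+ Treg frequency was measured, spleen and lymph node size was photographed, and total lymphoid cells in lymph nodes were counted per mouse.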

Test [11] concerns Mus musculus. In words: Protection activity against Foxp3-DTR expressing C57BL/6 autoimmune mouse model assessed as decrease in number of Ki67+ cells at 150 mg/kg after 8 days of Dtx treatment for 5 days. The note with it: time 5.0 day. The test is classed as functional, organism-based. A digest of the protocol:
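Foxp3-DTR mice were given DTx, and 150 mg/kg inhibitor was started on day 8 after DTx initiation. Ki67+ dividing CD19+ B, CD4+ and CD8+ T cells in lymph nodes were measured per mouse. Two experiments, n = 4–15, unpaired Student's t test.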

Test [12] deals with CD4+ T cell. In words: Downregulation of Erk phosphorylation in TCR-triggered human CD4+ T cell at 10 uM by Western blotting analysis. Format: functional, cell-based. A digest of the protocol: as §1
In test [13] the target is T2, Histone-lysine N-methyltransferase EZH1 (Homo sapiens) (UniProt Q92800).
T2 sequence (whole entry): T1 sequence (Q92800 whole entry)
The experiment in a line: Inhibition of Ezh1 in human CD4+ T cell by mass spectrometry analysis. The test is classed as cell-based.

In test [14] the test system is Mus musculus. In words: Protection against Foxp3-DTR expressing C57BL/6 autoimmune mouse model assessed as prevention of regulatory t cell depletion at 150 mg/kg after 8 days of Dtx treatment for 5 days. The test is classed as functional, organism-based. The note with it: time 5.0 day. Put shortly:
as §3

Test [15] addresses Histone-lysine N-methyltransferase EZH2 (Homo sapiens) (UniProt Q15910). In words: Inhibition of EZH2 (unknown origin) at 45 nM.
Test [16] deals with CD4+ T cell. The experiment in a line: Down-regulation of Mek1/2 at S217/221 phosphorylation in TCR-triggered human CD4+ T cell at 10 uM by Western blotting analysis. The test is classed as functional, cell-based. A digest of the protocol:
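CD4+ T cells in DMSO or 10 µM inhibitor were stimulated with anti-CD3 plus anti-CD28 antibodies. pMek1/2 (S217/221) was measured by Western blot and normalized to total Mek1. Three independent experiments.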

The target in test [17] is T2, Histone-lysine N-methyltransferase EZH1 (Homo sapiens). In words: Inhibition of EZH1 (unknown origin) at 2 nM.
Test [18] has as its system CD4+ T cell. In words: Effect on Erk phosphorylation in TCR-triggered human CD4+ T cell at 10 uM by Western blotting analysis. The test is classed as functional, cell-based. A digest of the protocol:
as §1

The term pIC50 denotes −log10 of the IC50, conventionally taken in molar units. A higher pIC50 goes with a small IC50.

Sequence of Histone-lysine N-methyltransferase EZH2 (Homo sapiens) (Q15910 whole entry, looked up): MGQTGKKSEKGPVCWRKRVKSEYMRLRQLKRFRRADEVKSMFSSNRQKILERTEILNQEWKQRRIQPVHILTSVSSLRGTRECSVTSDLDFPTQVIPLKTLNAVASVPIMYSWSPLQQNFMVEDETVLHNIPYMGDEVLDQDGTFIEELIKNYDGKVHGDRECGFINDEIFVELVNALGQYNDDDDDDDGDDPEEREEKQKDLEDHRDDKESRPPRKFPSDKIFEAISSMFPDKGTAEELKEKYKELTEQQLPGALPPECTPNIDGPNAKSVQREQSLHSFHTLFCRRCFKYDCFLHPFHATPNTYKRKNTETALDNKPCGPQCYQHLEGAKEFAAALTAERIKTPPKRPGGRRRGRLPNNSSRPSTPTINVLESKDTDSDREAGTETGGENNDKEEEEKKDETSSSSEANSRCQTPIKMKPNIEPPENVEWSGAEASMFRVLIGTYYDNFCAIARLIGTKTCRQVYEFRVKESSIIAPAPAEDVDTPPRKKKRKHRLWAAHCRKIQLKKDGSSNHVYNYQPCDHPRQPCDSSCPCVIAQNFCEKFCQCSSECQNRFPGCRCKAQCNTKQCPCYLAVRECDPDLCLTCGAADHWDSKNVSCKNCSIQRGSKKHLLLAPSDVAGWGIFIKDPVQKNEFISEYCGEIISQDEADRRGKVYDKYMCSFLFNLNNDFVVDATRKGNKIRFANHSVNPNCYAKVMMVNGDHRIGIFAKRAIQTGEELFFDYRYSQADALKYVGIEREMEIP

Regarding `CCCc1cc(C)n(C)c(=O)c1CN(C)C(=O)c1cc(-c2ccc(N3CCN(C(C)C)CC3)nc2)cc2c1cnn2C(C)C`, the outcome in test [1] was inactive.

As to `Cc1cc(C)c(CNC(=O)c2cc(-c3ccc(N4CCN(C)CC4)nc3)cc3c2c(C)cn3C(C)C)c(=O)[nH]1`, the result in test [2], in test [3], in [4], in test [5], in [6] and in test [8] was Active. Besides, the outcome in test [10], in test [11], in [12] and in test [14] was Active. In test [7], this molecule had a pIC50 of 6.20. Moreover, the result in test [9] was inactive. Further, the inhibition result in test [13] was “Active”.

On to `CCCc1cc(C)[nH]c(=O)c1CNC(=O)c1cc(-c2ccc(N3CCN(C(C)C)CC3)nc2)cc2c1cnn2C(C)C`, for which the inhibition entry in test [15] and in [17] was “Active” throughout. Further, the result in [1], in test [16] and in test [18] was Active.
